In publication PMC8577376 (Journal of Medicinal Chemistry, 2021):

Tests used:
[1] = molecular target: VeroE6 lysates (CatL activity) (Chlorocebus aethiops, UniProt Q9GKL8); assay: Protease activity in VeroE6 cell lysates using Z-Phe-Arg-AMC; type: biochemical, monkey; details: for inhibition of Z-Phe-Arg-AMC cleaving activity in VeroE6 lysates: 20 μM; for inactivation of CatL in VeroE6 lysates: 10 μM
[2] = tested on: A549 lysates (CatL/CatB activity); assay: Protease activity in A549 cell lysates using Z-Phe-Arg-AMC; type: biochemical, human; details: for inhibition of Z-Phe-Arg-AMC cleaving activity in A549 cell extracts: 20 μM; for inactivation of CatL in A549 lysates: 10 μM
Method in brief: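 A549 cells lysed by sonication in 50 mM MES pH 6.0 with 100 μM AEBSF, 1 μM pepstatin A, 1 mM EDTA and 1 mM DTT; protein measured by BCA. Equal volume of 50 μM Z-Phe-Arg-AMC then added; activity normalised to 0.2% DMSO wells.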

[3] = molecular target: T1, human CatL (Homo sapiens, UniProt P07711); assay: kinact/KI^app determination, recombinant human CatL; type: biochemical; details: for selectivity for CatL over CatB (kinact/KI^app): human CatL vs human CatB; for kinact/KI: read-out: kinact/KI^app
Method in brief: (§1)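 Test compound 555.56–0.01 nM, quadruplicate wells. Product formation rates taken at 6 min intervals over 1 h, normalised to DMSO controls. kobs from inactivation curves; kinact and KIapp by nonlinear regression of kobs = kinact[I]/(KIapp+[I]); ratio then calculated.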

[4] = molecular target: Human CatB (Homo sapiens, UniProt P07858); assay: kinact/KI^app determination, recombinant human CatB; type: biochemical; details: for kinact/KI: read-out: kinact/KI^app
Method in brief: as §1

[5] = molecular target: Mouse CatL (mCatL) (Mus musculus, UniProt P06797); assay: kinact/KI^app determination, mouse CatL; type: biochemical; details: for kinact/KI: read-out: kinact/KI^app
Method in brief: as §1

[6] = tested on: SARS-CoV-2; assay: SARS-CoV-2-induced CPE in A549/ACE2 cells, inverted microscope; type: cell-based; details: 96 h
[7] = molecular target: T1, human CatL; assay: Single-concentration protease screen against human CatL; type: biochemical; details: for follow-up screen against CatL: 13 nM
[8] = molecular target: SARS-CoV-2 Mpro (Severe acute respiratory syndrome coronavirus 2, UniProt P0DTD1); assay: Single-concentration protease screen against SARS-CoV-2 Mpro; type: biochemical; details: 10 μM
[9] = molecular target: SARS-CoV-2 PLpro (Severe acute respiratory syndrome coronavirus 2, UniProt P0DTD1); assay: Single-concentration protease screen against SARS-CoV-2 PLpro; type: biochemical; details: 10 μM
[10] = molecular target: Recombinant human furin (Homo sapiens, UniProt P09958); type: biochemical; details: up to 50 μM (final concentration)
[11] = molecular target: Recombinant human TMPRSS2 (Homo sapiens, UniProt O15393); assay: TMPRSS2 protease activity assay; type: biochemical; details: up to 50 μM (final concentration)
[12] = tested on: SARS-CoV-2; type: cell-based; details: MRC-5/ACE2/TMPRSS2 cells
[13] = tested on: SARS-CoV-2; type: cell-based; details: 24 h
[14] = tested on: SARS-CoV-2; type: cell-based
[15] = tested on: SARS-CoV-2; assay: microbe, parasite or virus in culture; type: cell-based

T1 sequence (P07711 114-333): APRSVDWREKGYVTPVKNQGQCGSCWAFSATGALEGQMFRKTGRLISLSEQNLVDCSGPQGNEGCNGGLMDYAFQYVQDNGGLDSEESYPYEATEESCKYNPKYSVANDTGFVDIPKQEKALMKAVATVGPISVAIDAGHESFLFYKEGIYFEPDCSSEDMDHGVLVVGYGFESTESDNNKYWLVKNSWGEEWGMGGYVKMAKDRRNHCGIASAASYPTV
Sequence of VeroE6 lysates (CatL activity) (Q9GKL8 114-333): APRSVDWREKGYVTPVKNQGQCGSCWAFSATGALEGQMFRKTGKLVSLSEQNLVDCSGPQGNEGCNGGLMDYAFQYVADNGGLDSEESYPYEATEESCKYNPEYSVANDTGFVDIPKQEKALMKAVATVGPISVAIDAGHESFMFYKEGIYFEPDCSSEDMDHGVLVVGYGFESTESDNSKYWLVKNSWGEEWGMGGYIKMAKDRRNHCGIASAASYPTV
Sequence of Mouse CatL (mCatL) (P06797 114-334): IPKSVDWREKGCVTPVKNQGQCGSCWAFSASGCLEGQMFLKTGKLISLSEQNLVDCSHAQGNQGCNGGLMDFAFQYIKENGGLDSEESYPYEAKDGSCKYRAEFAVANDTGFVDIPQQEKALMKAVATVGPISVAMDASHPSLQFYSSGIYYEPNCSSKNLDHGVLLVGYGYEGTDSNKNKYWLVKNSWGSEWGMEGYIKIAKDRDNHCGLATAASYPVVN
Sequence of Recombinant human TMPRSS2 (O15393 whole entry): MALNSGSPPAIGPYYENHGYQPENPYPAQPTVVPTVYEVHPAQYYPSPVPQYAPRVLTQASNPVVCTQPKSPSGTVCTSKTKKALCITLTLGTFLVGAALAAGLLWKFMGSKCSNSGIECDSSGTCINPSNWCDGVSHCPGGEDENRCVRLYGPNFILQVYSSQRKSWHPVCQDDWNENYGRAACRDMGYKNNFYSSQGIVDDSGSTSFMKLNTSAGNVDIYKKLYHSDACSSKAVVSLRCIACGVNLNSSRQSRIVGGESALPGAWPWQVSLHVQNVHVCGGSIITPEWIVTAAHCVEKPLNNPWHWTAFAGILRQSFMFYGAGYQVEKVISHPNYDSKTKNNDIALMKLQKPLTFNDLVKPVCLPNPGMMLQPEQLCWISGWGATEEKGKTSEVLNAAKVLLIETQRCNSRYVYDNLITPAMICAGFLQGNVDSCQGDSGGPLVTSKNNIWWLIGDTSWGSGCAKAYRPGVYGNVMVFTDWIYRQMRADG
Sequence of Recombinant human furin (P09958 108-794): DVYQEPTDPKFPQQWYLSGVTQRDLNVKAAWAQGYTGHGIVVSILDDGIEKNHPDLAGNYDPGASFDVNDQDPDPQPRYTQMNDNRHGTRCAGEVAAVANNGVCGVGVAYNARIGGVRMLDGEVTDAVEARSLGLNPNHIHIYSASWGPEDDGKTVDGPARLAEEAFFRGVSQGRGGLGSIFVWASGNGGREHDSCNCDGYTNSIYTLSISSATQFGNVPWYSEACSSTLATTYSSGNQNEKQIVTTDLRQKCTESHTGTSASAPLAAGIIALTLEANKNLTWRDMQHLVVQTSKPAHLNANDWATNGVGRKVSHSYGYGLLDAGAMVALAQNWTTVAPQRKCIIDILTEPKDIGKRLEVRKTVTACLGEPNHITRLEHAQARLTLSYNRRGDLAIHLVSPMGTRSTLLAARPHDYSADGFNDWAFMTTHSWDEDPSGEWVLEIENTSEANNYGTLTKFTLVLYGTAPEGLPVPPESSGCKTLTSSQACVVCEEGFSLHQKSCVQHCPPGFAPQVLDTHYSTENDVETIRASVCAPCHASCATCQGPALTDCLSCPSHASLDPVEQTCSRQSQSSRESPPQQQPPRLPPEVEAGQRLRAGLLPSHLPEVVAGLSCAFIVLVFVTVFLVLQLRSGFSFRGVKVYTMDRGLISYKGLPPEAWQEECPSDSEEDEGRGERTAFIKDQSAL

| Structure (SMILES) | kinact [3] [s⁻¹] | kinact/KI [3] [M⁻¹ s⁻¹] | kinact [4] [s⁻¹] | kinact/KI [4] [M⁻¹ s⁻¹] | kinact [5] [s⁻¹] | kinact/KI [5] [M⁻¹ s⁻¹] | lowest concentration completely preventing virus-induced CPE [6] [nM] | follow-up screen against CatL [7] | also measured |
| --- | --- | --- | --- | --- | --- | --- | --- | --- | --- |
| CCCNC(=O)[C@H]1O[C@@H]1C(=O)N[C@H](C(=O)N1CCC[C@H]1C(=O)O)[C@@H](C)CC [CA-074, reference compound] |  |  |  |  |  |  |  |  | inhibition of Z-Phe-Arg-AMC cleaving activity in VeroE6 lysates [1]: no inhibitory activity; inhibition of Z-Phe-Arg-AMC cleaving activity in A549 cell extracts [2]: most of the activity was also sensitive |
| CC[C@H](C)[C@@H](C(=O)O[C@@H](CC(C)C)C(=O)N[C@@H](CC(C)C)C(=O)N[C@@H](C)/C=C/C(=O)N1C(=O)C=C(OC)[C@@H]1C)N(C)C [compound 1, gallinamide A] | 0.00475 | 598000 | 0.000627 | 5350 | 0.00569 | 1.07e+06 | 625 | most potent inhibitors | selectivity for CatL over CatB (kinact/KI^app) [3]: 112 fold; CatL activity after incubation with compound ([7]; 10 μM): completely inhibited; inhibition of Mpro [8]: no inhibition; inhibition of PLpro [9]: no inhibition; inhibition of furin activity [10]: did not inhibit; inhibition of TMPRSS2 activity [11]: did not inhibit; inhibition of Z-Phe-Arg-AMC cleaving activity in VeroE6 lysates [1]: completely inhibited; inhibition of Z-Phe-Arg-AMC cleaving activity in A549 cell extracts [2]: inhibited; concentration completely neutralizing SARS-CoV-2 entry [12]: 32 nM; antiviral activity in HEK293-ACE2-TMPRSS2 cells [13]: substantially reduced; inhibitory effect on infection by time of addition [14]: maximum when 1 was added prior to or at the time of entry |
| CC[C@H](C)[C@@H](C(=O)O[C@@H](CC(C)C)C(=O)N[C@@H](CC(C)C)C(=O)N[C@@H](C)/C=C/C(=O)N1C(=O)C=C(OC)[C@@H]1CC(C)C)N(C)C [compound 3] |  |  |  |  |  |  |  | most potent inhibitors |  |
| COC1=CC(=O)N(C(=O)/C=C/[C@H](C)NC(=O)[C@H](CC(C)C)NC(=O)[C@H](CC2CCCCC2)NC(=O)C2CCN(C)CC2)[C@H]1Cc1c[nH]c2ccccc12 [compound 17] | 0.00347 | 193000 | 0.0209 | 24300 | 0.00856 | 292000 |  | most potent inhibitors | EC50 ([15]; Severe acute respiratory syndrome coronavirus 2, Vero C1008, 72 h, read-out: EC50 SARS-CoV-2, VeroE6 cells, 72 h, mean ± SD of 3–4 independent biological replicates): > 5 µM; selectivity for CatL over CatB (kinact/KI^app) [3]: 8 fold; inactivation of CatL in VeroE6 lysates [1]: complete inactivation; inactivation of CatL in A549 lysates [2]: complete inactivation |
| COC1=CC(=O)N(C(=O)/C=C/[C@H](C)NC(=O)[C@H](CCc2ccccc2)NC(=O)[C@H](CC2CCCCC2)NC(=O)[C@H](C(C)C)N(C)C)[C@H]1Cc1c[nH]c2ccccc12 [compound 19] | 0.00587 | 189000 | 0.00335 | 9650 | 0.00224 | 136000 | 310 | most potent inhibitors | concentration completely neutralizing SARS-CoV-2 entry [12]: 32 nM |
| COC1=CC(=O)N(C(=O)/C=C/[C@H](C)NC(=O)[C@H](CC(C)C)NC(=O)[C@H](CC(C)C)NC(=O)C2CCN(C)CC2)[C@H]1Cc1c[nH]c2ccccc12 [compound 20] | 0.00834 | 290000 | 0.017 | 19900 | 0.00319 | 806000 |  | most potent inhibitors | inactivation of CatL in VeroE6 lysates [1]: complete inactivation; inactivation of CatL in A549 lysates [2]: complete inactivation |
| COC1=CC(=O)N(C(=O)/C=C/[C@H](CCc2ccccc2)NC(=O)[C@H](CC(C)C)NC(=O)[C@H](CC(C)C)NC(=O)[C@H](C(C)C)N(C)C)[C@H]1Cc1c[nH]c2ccccc12 [compound 23] | 0.00985 | 835000 | 0.00189 | 7940 | 0.0096 | 2.31e+06 | 310 | most potent inhibitors | fold more potent than parent natural product 1, based on kinact/KI^app ([3]; human CatL): 1.4 fold |
| CS(=O)(=O)O.CS(=O)(=O)O.N=C(N)Nc1ccc(C(=O)Oc2ccc3cc(C(=N)N)ccc3c2)cc1 [nafamostat mesylate, reference compound] |  |  |  |  |  |  |  |  | antiviral activity on VeroE6 cells [15]: not effective; antiviral activity on VeroE6 cells ([15]; listed as Nafamostat mesylate): did not exhibit notable antiviral activity; concentration of neutralization of infection [12]: 4 µM; antiviral activity in HEK293-ACE2-TMPRSS2 cells [13]: potent antiviral activity |
